One may read the IC50 as the concentration that inhibits the measured activity by half.

Here are results for three compounds from article PMC4750707 (Antimicrobial Agents and Chemotherapy, 2016).

Converted amounts (≈) assume the structure as drawn.

One experiment deals with P. aeruginosa PBP1a (Pseudomonas aeruginosa, UniProt Q07806). Put plainly: PBP competition assay with Bocillin FL. Type of experiment: binding. The procedure, abridged: (§1)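 E. coli K-12 or P. aeruginosa 1771 grown in BHI at 35°C to A600 ~1.5. Cells in 50 mM phosphate pH 7.0 were French-pressed; membranes pelleted at 150,000 × g. Membranes (10–20 μg protein) were pre-incubated with test compound 10 min at 30°C, then Bocillin FL (100 μM final) 20 min. SDS-PAGE, fluorescence scan. IC50 in μg/ml from ≥8 concentrations versus no-drug control.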
P. aeruginosa PBP1a, sequence (Q07806 whole entry): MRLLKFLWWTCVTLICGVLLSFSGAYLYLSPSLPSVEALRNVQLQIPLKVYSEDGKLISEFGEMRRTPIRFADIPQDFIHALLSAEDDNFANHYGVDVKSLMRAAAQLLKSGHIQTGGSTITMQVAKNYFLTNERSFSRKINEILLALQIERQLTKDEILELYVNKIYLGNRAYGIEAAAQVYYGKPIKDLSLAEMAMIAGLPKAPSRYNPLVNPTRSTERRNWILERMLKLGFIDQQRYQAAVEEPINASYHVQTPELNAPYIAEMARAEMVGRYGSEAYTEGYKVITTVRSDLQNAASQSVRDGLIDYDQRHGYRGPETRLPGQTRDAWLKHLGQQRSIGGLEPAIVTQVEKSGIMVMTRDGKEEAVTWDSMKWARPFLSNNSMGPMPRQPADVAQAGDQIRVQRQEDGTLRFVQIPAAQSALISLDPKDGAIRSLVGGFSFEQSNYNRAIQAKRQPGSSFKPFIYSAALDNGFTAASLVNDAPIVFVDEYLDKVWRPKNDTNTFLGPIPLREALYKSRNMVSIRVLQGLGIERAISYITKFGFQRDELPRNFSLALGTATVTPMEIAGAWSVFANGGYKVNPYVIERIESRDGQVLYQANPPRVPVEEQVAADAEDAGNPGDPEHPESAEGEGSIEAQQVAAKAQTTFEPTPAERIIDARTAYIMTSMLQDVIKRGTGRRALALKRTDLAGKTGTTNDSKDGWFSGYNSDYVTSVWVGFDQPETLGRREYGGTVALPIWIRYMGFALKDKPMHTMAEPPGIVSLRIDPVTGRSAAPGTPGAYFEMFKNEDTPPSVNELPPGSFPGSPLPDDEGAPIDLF

A further experiment has as its target S. aureus PBP3 (Staphylococcus aureus, UniProt Q9XDB3). Briefly: PBP competition assay with Bocillin FL. It counts as binding. The procedure, abridged: (§2)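 S. aureus ATCC 29213 membranes were prepared in KPN buffer pH 7.5. Lysis used lysostaphin 400 μg/ml for 1 h at 37°C plus protease inhibitors, DNase and RNase, then French press. Membranes (10–20 μg protein) received test compound for 10 min at 30°C, then Bocillin FL 100 μM final for 20 min. SDS-PAGE band volumes; IC50 from three assays of six concentrations versus no-drug control.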

In the next experiment the test system is S. aureus. Put plainly: Broth microdilution MIC. It counts as cell-based. To be noted: Staphylococcus aureus, ATCC29213. The method, boiled down: (§3)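 MICs by CLSI broth microdilution in cation-adjusted Mueller-Hinton broth. Strains grown in BHI broth at 35°C: E. coli K-12, P. aeruginosa 1771 and S. aureus ATCC 29213. H. influenzae Rd grown in BHI with Haemophilus test medium supplement (hemin and β-NAD, 15 μg/ml each).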

In a further experiment the test system is H. influenzae. Briefly: Broth microdilution MIC. It counts as cell-based. To be noted: Haemophilus influenzae. The method, boiled down: as §3
For orientation: Broth dilution looks for growth in wells or tubes with falling amounts of substance.

In the next experiment the target is P. aeruginosa PBP3 (Pseudomonas aeruginosa, UniProt G3XD46). Put plainly: PBP competition assay with Bocillin FL. It counts as binding.
P. aeruginosa PBP3, sequence (G3XD46 whole entry): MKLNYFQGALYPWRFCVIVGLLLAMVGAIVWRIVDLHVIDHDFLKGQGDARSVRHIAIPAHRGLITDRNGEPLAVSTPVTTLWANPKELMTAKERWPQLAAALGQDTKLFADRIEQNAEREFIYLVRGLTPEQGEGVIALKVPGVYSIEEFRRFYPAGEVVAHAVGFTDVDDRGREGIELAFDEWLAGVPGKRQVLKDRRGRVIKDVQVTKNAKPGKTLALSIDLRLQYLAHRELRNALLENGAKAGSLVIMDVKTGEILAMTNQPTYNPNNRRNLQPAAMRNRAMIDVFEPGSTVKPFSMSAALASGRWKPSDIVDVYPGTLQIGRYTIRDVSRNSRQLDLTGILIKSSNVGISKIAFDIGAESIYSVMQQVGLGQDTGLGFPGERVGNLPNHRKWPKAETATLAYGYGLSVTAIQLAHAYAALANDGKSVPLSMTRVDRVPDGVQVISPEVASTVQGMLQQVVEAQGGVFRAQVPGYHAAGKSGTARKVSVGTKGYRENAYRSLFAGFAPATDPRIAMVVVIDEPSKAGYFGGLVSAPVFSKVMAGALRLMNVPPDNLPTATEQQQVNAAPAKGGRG
For a further experiment, the system named is E. coli PBP5/6. Put plainly: PBP competition assay with Bocillin FL. Type of experiment: binding, Escherichia coli. To be noted: E. coli K-12 membranes; Bocillin FL 100 μM. The method, boiled down: as §1
The test system of another experiment is P. aeruginosa. Briefly: Broth microdilution MIC. Type of experiment: cell-based. To be noted: Pseudomonas aeruginosa. The procedure, abridged:
as §3

For a further experiment, the target named is T1, S. aureus PBP4 (Staphylococcus aureus, UniProt P72355).
T1 sequence (P72355 25-431): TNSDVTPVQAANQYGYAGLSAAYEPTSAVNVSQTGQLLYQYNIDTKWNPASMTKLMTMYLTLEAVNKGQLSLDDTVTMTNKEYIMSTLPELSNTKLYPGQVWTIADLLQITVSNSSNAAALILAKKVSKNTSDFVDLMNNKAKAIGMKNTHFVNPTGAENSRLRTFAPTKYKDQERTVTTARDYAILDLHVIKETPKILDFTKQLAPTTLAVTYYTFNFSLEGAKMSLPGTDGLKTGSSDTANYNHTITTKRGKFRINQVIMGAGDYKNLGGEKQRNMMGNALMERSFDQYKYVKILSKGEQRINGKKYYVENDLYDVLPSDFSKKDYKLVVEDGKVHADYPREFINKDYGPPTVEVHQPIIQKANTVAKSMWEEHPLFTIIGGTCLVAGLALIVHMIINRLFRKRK
Put plainly: PBP competition assay with Bocillin FL. Type of experiment: binding.

A further experiment has as its target T2, E. coli PBP1b (Escherichia coli, UniProt P02919).
T2 sequence (P02919 1-844): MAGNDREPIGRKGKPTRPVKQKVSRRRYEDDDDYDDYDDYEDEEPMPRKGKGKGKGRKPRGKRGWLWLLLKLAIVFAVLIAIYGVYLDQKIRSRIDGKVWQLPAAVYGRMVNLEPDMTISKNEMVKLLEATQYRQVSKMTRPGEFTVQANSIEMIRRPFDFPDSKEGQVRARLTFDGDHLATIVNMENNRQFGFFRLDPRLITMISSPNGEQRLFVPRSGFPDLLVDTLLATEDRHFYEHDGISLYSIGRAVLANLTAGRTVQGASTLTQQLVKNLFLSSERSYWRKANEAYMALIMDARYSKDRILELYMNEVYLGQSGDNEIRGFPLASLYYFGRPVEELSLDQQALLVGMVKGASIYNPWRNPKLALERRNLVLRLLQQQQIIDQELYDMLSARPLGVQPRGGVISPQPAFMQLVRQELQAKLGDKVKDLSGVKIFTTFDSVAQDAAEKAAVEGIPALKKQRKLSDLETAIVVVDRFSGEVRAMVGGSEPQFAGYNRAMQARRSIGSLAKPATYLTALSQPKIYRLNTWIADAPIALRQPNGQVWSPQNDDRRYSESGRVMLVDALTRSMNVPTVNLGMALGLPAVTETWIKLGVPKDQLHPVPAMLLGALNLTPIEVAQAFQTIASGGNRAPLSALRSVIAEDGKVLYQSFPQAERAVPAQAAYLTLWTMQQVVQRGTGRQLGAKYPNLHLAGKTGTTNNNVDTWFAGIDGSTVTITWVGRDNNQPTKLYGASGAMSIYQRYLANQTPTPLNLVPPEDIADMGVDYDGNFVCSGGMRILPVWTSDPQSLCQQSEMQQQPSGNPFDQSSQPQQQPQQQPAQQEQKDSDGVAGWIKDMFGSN
Put plainly: PBP competition assay with Bocillin FL. It counts as binding. The method, boiled down: as §1

The target of the next experiment is T3, E. coli PBP2 (Escherichia coli, UniProt P0AD65).
T3 sequence (P0AD65 1-633): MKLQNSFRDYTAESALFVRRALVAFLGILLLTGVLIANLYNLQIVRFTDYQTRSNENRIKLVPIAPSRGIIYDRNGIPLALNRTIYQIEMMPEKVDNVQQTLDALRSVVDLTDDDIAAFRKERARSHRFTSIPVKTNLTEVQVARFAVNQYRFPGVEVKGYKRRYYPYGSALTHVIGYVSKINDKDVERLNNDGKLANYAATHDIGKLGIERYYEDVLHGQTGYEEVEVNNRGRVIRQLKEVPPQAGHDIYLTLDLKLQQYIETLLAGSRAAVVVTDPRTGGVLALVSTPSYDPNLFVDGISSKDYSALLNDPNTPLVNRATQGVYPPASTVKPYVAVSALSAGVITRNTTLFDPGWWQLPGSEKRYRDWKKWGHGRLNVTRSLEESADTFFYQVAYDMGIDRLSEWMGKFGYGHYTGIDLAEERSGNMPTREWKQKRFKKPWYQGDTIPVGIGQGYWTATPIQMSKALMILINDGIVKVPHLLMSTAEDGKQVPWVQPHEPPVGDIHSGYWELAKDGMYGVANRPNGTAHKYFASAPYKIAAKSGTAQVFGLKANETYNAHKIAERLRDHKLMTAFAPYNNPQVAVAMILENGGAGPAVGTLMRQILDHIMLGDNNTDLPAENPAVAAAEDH
Put plainly: PBP competition assay with Bocillin FL. Type of experiment: binding. The procedure, abridged: as §1

A further experiment concerns the target S. aureus PBP2 (Staphylococcus aureus, UniProt Q9R744). Put plainly: PBP competition assay with Bocillin FL. Type of experiment: binding. The method, boiled down: as §2

S. aureus PBP2, sequence (Q9R744 1-727): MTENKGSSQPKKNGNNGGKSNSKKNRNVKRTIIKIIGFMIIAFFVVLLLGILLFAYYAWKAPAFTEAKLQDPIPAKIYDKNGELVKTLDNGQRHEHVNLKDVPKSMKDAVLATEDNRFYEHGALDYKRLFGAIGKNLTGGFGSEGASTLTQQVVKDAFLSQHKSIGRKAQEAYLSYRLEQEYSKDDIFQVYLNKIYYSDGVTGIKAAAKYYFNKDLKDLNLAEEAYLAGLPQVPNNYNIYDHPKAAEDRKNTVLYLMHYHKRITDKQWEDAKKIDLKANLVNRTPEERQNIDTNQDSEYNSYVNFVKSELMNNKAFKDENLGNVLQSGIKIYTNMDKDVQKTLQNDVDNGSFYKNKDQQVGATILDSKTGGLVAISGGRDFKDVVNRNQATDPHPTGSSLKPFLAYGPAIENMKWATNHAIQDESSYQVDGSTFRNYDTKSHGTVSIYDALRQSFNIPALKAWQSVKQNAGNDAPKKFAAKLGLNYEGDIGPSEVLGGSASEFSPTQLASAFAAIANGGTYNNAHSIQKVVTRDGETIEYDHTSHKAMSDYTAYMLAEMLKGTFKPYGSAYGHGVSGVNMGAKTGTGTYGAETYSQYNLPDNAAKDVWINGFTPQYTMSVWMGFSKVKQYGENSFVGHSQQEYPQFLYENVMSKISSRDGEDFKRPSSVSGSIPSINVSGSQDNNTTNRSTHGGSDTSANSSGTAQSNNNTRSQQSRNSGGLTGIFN
S. aureus PBP3, sequence (Q9XDB3 1-691): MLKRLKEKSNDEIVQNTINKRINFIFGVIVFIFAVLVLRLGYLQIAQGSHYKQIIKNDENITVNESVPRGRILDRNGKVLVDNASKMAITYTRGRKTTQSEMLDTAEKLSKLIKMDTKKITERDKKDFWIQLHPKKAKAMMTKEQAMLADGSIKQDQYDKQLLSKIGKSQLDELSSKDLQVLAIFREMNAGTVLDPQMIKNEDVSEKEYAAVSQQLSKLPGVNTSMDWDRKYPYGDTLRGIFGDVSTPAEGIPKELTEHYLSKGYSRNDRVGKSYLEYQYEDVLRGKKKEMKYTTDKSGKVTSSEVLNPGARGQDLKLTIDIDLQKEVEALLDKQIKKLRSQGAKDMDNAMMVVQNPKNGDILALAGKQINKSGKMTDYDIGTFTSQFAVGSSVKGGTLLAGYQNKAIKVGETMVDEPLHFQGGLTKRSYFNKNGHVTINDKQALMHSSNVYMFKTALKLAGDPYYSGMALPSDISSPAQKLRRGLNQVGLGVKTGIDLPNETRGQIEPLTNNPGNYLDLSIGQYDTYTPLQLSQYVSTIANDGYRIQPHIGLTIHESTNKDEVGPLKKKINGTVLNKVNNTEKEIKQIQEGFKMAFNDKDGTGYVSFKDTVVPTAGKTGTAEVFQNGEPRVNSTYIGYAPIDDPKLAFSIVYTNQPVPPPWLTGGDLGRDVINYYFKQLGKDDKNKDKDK

Take `NC(=O)[C@@H]1CC[C@@H]2CN1C(=O)N2OS(=O)(=O)O` [AVI, avibactam]: the half-inhibitory concentration (IC50) at P. aeruginosa PBP1a is over 49 µM; at S. aureus PBP3, 588 µM; on P. aeruginosa PBP3 it was 6.79 µM; on S. aureus PBP4 it was over 965 µM; at E. coli PBP1b it was over 49 µM; at E. coli PBP2 it was 3.47 µM. The compound further showed an IC50 on S. aureus PBP2 of 192 µM. Further, the MIC was 256 µg/mL (≈ 965 µM) against S. aureus, 64 µg/mL (≈ 241 µM) with H. influenzae and over 128 µg/mL against P. aeruginosa. Moreover, in the experiment on E. coli PBP5/6, the “Relative binding (IC50) for PBP 5/6” value is over 13 µg/mL.

With `CC(C)(O/N=C(\C(=O)N[C@@H]1C(=O)N2C(C(=O)[O-])=C(C[n+]3ccccc3)CS[C@H]12)c1csc(N)n1)C(=O)O` [CAZ, ceftazidime], the IC50 at P. aeruginosa PBP1a is 0.348 µM; at S. aureus PBP3, over 14.6 µM; at P. aeruginosa PBP3 it was 0.0732 µM; at S. aureus PBP4 it was over 14.6 µM; on E. coli PBP1b, 14.6 µM; on E. coli PBP2 it was over 45.7 µM. Besides, the IC50 at S. aureus PBP2 is 1.28 µM. Further, the MIC is 16 µg/mL (≈ 29.3 µM) with S. aureus and 4 µg/mL (≈ 7.32 µM) in the experiment with P. aeruginosa. In addition, the “Relative binding (IC50) for PBP 5/6” value in the experiment with E. coli PBP5/6 was over 25 µg/mL. Besides, the “Binding to S. aureus PBP4 revealed by reduction of Bocillin FL labeling” value at S. aureus PBP4 (S. aureus membranes, in presence of avibactam fixed at 4 μg/ml) is recorded as “affinity for PBP4 was much lower”.

Consider `CC1(C)S[C@@H]2[C@H](/N=C/N3CCCCCC3)C(=O)N2[C@H]1C(=O)O` [MEC, amdinocillin], for which the figures for the IC50 on P. aeruginosa PBP1a, at E. coli PBP1b and at E. coli PBP2 were over 39.9 µM, over 39.9 µM and 0.0615 µM, respectively.
